Experimental data as given in ChEMBL document CHEMBL1157912, “Impact of nature and length of linker incorporated in agonists on toll-like receptor 9-mediated immune responses” (J Med Chem, 2010).
Calls of active or inactive are those of the source. The rule behind the calls is not given here.

Tests used:
[1] = target: T1, Toll-like receptor 9 (Homo sapiens) (UniProt Q9NR96); experiment: Induction of TLR9-mediated immune stimulation in human PBMC assessed as IL12 production at 2 ug/ml after 24 hrs by luminex multiplex assay (RVb = 0.00 ng/ml)
T1 sequence (whole entry): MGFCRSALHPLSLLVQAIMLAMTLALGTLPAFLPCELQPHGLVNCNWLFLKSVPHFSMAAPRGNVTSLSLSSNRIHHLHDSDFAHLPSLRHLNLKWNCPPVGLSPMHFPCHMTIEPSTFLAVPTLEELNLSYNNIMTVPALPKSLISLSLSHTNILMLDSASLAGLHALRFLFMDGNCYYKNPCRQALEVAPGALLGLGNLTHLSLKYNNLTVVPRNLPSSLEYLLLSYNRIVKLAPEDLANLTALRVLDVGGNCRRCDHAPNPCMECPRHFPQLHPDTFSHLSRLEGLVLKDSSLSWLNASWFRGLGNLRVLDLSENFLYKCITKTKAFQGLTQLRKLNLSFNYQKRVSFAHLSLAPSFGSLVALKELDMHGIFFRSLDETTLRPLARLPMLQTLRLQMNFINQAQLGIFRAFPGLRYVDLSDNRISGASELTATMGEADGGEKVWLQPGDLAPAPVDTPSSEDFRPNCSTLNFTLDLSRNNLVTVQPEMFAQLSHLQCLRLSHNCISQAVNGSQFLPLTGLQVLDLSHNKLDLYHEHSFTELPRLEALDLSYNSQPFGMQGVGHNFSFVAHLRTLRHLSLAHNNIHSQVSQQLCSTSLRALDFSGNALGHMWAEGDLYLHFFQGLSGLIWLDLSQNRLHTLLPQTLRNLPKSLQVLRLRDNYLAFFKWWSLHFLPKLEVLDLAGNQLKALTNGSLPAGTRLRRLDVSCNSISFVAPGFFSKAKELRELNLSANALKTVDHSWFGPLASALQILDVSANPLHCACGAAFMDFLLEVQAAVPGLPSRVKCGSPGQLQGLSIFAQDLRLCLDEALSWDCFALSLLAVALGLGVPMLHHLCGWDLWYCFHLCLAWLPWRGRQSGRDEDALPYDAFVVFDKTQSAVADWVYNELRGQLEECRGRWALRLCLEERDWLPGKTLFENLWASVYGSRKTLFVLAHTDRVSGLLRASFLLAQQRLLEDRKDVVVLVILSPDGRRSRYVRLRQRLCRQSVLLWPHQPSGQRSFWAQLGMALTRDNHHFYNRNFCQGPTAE

[2] = target: T1, Toll-like receptor 9 (Homo sapiens); experiment: Induction of TLR9-mediated human B cell proliferation assessed as [3H]thymidine uptake at 2 to 10 ug/ml after 56 hrs by scintillation counting; format: cell-based
Procedure, shortened: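 B cells were purified from human PBMCs (healthy volunteers), about 1 × 10⁵ cells, and stimulated with various agonist concentrations for 56 h. Cells were then pulsed with 0.75 μCi [³H]-thymidine and harvested 16 h later. Incorporation was counted by scintillation and reported as cpm.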

[3] = target: T1, Toll-like receptor 9 (Homo sapiens); experiment: Induction of TLR9-mediated immune stimulation in human PBMC assessed as IL2R production at 10 ug/ml after 24 hrs by luminex multiplex assay (RVb = 0.02 +/- 0.01 ng/ml)
[4] = target: T2, Toll-like receptor 9 (Mus musculus) (UniProt Q9EQU3); experiment: Activation of mouse TLR9 expressed in HEK293 cells assessed as induction of NF-kappaB activity at 1 to 10 ug/ml after 18 hrs by SEAP assay; format: cell-based
T2 sequence (whole entry): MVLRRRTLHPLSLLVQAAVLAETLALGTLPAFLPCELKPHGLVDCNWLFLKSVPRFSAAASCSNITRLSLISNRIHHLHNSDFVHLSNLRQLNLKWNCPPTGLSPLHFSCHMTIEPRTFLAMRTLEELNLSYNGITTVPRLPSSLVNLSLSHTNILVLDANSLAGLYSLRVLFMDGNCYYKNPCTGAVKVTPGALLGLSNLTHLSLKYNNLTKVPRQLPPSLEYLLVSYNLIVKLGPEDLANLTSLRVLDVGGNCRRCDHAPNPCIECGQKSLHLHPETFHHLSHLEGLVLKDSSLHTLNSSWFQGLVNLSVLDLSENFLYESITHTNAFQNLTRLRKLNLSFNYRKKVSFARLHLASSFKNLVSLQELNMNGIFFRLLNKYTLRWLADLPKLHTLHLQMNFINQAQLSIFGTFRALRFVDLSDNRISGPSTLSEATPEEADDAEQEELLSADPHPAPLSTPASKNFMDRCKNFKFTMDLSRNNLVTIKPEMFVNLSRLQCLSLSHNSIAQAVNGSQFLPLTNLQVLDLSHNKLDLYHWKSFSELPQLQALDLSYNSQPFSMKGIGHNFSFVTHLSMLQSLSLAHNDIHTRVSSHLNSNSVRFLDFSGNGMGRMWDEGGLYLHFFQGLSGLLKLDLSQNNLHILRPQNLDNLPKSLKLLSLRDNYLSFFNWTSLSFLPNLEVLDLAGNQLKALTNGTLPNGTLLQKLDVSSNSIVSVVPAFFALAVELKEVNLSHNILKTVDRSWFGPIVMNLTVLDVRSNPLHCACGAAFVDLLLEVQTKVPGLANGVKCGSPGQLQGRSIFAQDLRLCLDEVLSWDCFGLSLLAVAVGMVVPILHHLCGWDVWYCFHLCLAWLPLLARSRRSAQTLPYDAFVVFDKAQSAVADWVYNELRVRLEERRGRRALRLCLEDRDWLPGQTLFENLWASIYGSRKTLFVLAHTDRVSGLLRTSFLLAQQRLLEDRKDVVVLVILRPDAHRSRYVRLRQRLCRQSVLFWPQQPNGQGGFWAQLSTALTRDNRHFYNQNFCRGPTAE
Procedure, shortened: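 HEK293 cells stably expressing mouse TLR9 were grown in DMEM with 10% heat-inactivated FBS. At 80% confluence they were transiently transfected with a SEAP reporter plasmid (100 ng/well, lipofectamine) for 6 h. Medium was then replaced and agonists were added for 18 h. Supernatant SEAP was read with QuantiBlue substrate at 620-645 nm. Results are expressed as fold NF-κB activity over PBS control.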

[5] = target: T2, Toll-like receptor 9 (Mus musculus); experiment: Induction of TLR9-mediated IL12 production in C57BL/6 mouse spleen cells after 24 hrs by ELISA; format: cell-based
Procedure, shortened: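 C57BL/6 mouse spleen cells were cultured with agonists at 0.1, 0.3, 1, 3 and 10 μg/mL for 24 h. Secreted IL-12 and IL-6 in the supernatants were measured by ELISA. Values are averages of triplicate wells from one representative of at least two independent experiments.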

Compound	Activity [1] [ng/mL]	Activity [2]	Activity [3] [ng/mL]	Activity [4]	Activity [5]
Cc1cn([C@H]2C[C@H](OCC(O)COP(=O)(S)O[C@H]3C[C@H](n4cc(C)c(=O)[nH]c4=O)O[C@@H]3COP(=O)(S)O[C@H]3[C@@H](O)[C@H](n4ccc(N)nc4=O)O[C@@H]3COP(=O)(S)O[C@H]3[C@@H](O)[C@H](n4cnc5c(N)ncnc54)O[C@@H]3COP(=O)(S)O[C@H]3[C@@H](O)[C@H](n4cnc5c(N)ncnc54)O[C@@H]3COP(=O)(S)O[C@H]3[C@@H](O)[C@H](n4ccc(N)nc4=O)O[C@@H]3COP(=O)(S)O[C@H]3[C@@H](O)[C@H](n4ccc(N)nc4=O)O[C@@H]3COP(=O)(S)O[C@H]3[C@@H](O)[C@H](n4cnc5c(N)ncnc54)O[C@@H]3COP(=O)(S)O[C@H]3[C@@H](O)[C@H](n4ccc(N)nc4=O)O[C@@H]3COP(=O)(S)O[C@H]3[C@@H](O)[C@H](n4cnc5c(N)ncnc54)O[C@@H]3COP(=O)(S)O[C@H]3[C@@H](O)[C@H](n4ccc(N)nc4=O)O[C@@H]3COP(=O)(S)O[C@H]3[C@@H](O)[C@H](n4cnc5c(N)ncnc54)O[C@@H]3CO)[C@@H](COP(=O)(S)O[C@H]3[C@@H](O)[C@H](n4ccc(N)nc4=O)O[C@@H]3COP(=O)(S)O[C@H]3[C@@H](O)[C@H](n4cnc5c(N)ncnc54)O[C@@H]3COP(=O)(S)O[C@H]3[C@@H](O)[C@H](n4cnc5c(N)ncnc54)O[C@@H]3COP(=O)(S)O[C@H]3[C@@H](O)[C@H](n4ccc(N)nc4=O)O[C@@H]3COP(=O)(S)O[C@H]3[C@@H](O)[C@H](n4ccc(N)nc4=O)O[C@@H]3COP(=O)(S)O[C@H]3[C@@H](O)[C@H](n4cnc5c(N)ncnc54)O[C@@H]3COP(=O)(S)O[C@H]3[C@@H](O)[C@H](n4ccc(N)nc4=O)O[C@@H]3COP(=O)(S)O[C@H]3[C@@H](O)[C@H](n4cnc5c(N)ncnc54)O[C@@H]3COP(=O)(S)O[C@H]3[C@@H](O)[C@H](n4ccc(N)nc4=O)O[C@@H]3COP(=O)(S)O[C@H]3[C@@H](O)[C@H](n4cnc5c(N)ncnc54)O[C@@H]3CO)O2)c(=O)[nH]c1=O (stereo partly drawn)	0.03	Active	0.07	Active	Dose-dependent effect
Cc1cn([C@H]2C[C@H](O[C@@H]3C[C@@H](O)C[C@@H](OP(=O)(S)O[C@H]4C[C@H](n5cc(C)c(=O)[nH]c5=O)O[C@@H]4COP(=O)(S)O[C@H]4[C@@H](O)[C@H](n5ccc(N)nc5=O)O[C@@H]4COP(=O)(S)O[C@H]4C[C@H](n5cc(C)c(=O)[nH]c5=O)O[C@@H]4COP(=O)(S)O[C@H]4C[C@H](n5cc(C)c(=O)[nH]c5=O)O[C@@H]4COP(=O)(S)O[C@H]4C[C@H](n5ccc6c(=O)[nH]c(N)nc65)O[C@@H]4COP(=O)(S)O[C@H]4[C@@H](O)[C@H](n5ccc(N)nc5=O)O[C@@H]4COP(=O)(S)O[C@H]4C[C@H](n5cc(C)c(=O)[nH]c5=O)O[C@@H]4COP(=O)(S)O[C@H]4[C@@H](O)[C@H](n5cnc6c(=O)[nH]c(N)nc65)O[C@@H]4COP(=O)(S)O[C@H]4C[C@H](n5cc(C)c(=O)[nH]c5=O)O[C@@H]4COP(=O)(S)O[C@H]4[C@@H](O)[C@H](n5ccc(N)nc5=O)O[C@@H]4COP(=O)(S)O[C@H]4C[C@H](n5cc(C)c(=O)[nH]c5=O)O[C@@H]4CO)C3)[C@@H](COP(=O)(S)O[C@H]3[C@@H](O)[C@H](n4ccc(N)nc4=O)O[C@@H]3COP(=O)(S)O[C@H]3C[C@H](n4cc(C)c(=O)[nH]c4=O)O[C@@H]3COP(=O)(S)O[C@H]3C[C@H](n4cc(C)c(=O)[nH]c4=O)O[C@@H]3COP(=O)(S)O[C@H]3C[C@H](n4ccc5c(=O)[nH]c(N)nc54)O[C@@H]3COP(=O)(S)O[C@H]3[C@@H](O)[C@H](n4ccc(N)nc4=O)O[C@@H]3COP(=O)(S)O[C@H]3C[C@H](n4cc(C)c(=O)[nH]c4=O)O[C@@H]3COP(=O)(S)O[C@H]3[C@@H](O)[C@H](n4cnc5c(=O)[nH]c(N)nc54)O[C@@H]3COP(=O)(S)O[C@H]3C[C@H](n4cc(C)c(=O)[nH]c4=O)O[C@@H]3COP(=O)(S)O[C@H]3[C@@H](O)[C@H](n4ccc(N)nc4=O)O[C@@H]3COP(=O)(S)O[C@H]3C[C@H](n4cc(C)c(=O)[nH]c4=O)O[C@@H]3CO)O2)c(=O)[nH]c1=O (stereo partly drawn)	0.12		0.29		Dose-dependent effect
